In ChEMBL document CHEMBL3393048, “Discovery of potent cytotoxic ortho-aryl chalcones as new scaffold targeting tubulin and mitosis with affinity-based fluorescence” (J Med Chem, 2014):
Calls of active or inactive are those of the source. No cut-off for these calls is given here.

What was measured:
MCF7 [1] = experiment: Antiproliferative activity against doxorubicin-resistant human MCF7 cells after 48 hrs by SRB method; assay type: functional, cell-based; conditions: MCF7, 48 h
How it was run: (§1)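 SRB assay. Cells in DMEM high glucose with 10% FBS were seeded at 5000/well and grown 24 h; a day-0 plate was fixed at that point. Compounds were added in triplicate for 48 h. IC50 came from nonlinear regression of dose–response curves from at least two independent experiments.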

A549 [2] = experiment: Induction of apoptosis in human A549 cells assessed as necrotic cells at 0.75 uM after 48 hrs by Annexin V-FITC/propidium iodide staining-based flow cytometry (reference value: 0.06%); assay type: functional
A549 [3] = experiment: Induction of apoptosis in human A549 cells assessed as viable cells at 0.75 uM after 48 hrs by Annexin V-FITC/propidium iodide staining-based flow cytometry (reference value: 99.37%); assay type: functional; conditions: A549, 48 h, read-out: Activity
A549 [4] = experiment: Induction of apoptosis in human A549 cells assessed as total apoptotic cells at 1 uM after 48 hrs by Annexin V-FITC/propidium iodide staining-based flow cytometry; assay type: functional
A549 [5] = experiment: Induction of apoptosis in human A549 cells assessed as early apoptotic cells at 0.25 uM after 48 hrs by Annexin V-FITC/propidium iodide staining-based flow cytometry (reference value: 0.47%); assay type: functional
A549 [6] = experiment: Induction of apoptosis in human A549 cells assessed as late apoptotic cells at 0.25 uM after 48 hrs by Annexin V-FITC/propidium iodide staining-based flow cytometry (reference value: 0.10%); assay type: functional
A549 [7] = experiment: Induction of apoptosis in human A549 cells assessed as early apoptotic cells at 0.5 uM after 48 hrs by Annexin V-FITC/propidium iodide staining-based flow cytometry (reference value: 0.47%); assay type: functional
A549 [8] = experiment: Antiproliferative activity against human A549 cells after 48 hrs by SRB method; assay type: functional, cell-based; conditions: A549, 48 h
How it was run: (§2)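 SRB assay. Cells in DMEM high glucose with 10% FBS were seeded at 5000/well and grown 24 h; a day-0 plate was fixed at that point. Compounds were added in triplicate for 48 h. Cells were fixed with TCA at 4 °C for 1 h, stained with 0.4% SRB, and the dye was solubilized in 10 mM Tris pH 10.4. OD was read at 515 nm with day-0 OD subtracted. IC50 came from nonlinear regression of dose–response curves from at least two independent experiments.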

A549 [9] = experiment: Induction of apoptosis in human A549 cells assessed as necrotic cells at 0.25 uM after 48 hrs by Annexin V-FITC/propidium iodide staining-based flow cytometry (reference value: 0.06%); assay type: functional
A549 [10] = experiment: Induction of apoptosis in human A549 cells assessed as total apoptotic cells at 0.75 uM after 48 hrs by Annexin V-FITC/propidium iodide staining-based flow cytometry; assay type: functional
A549 [11] = experiment: Induction of apoptosis in human A549 cells assessed as early apoptotic cells at 1 uM after 48 hrs by Annexin V-FITC/propidium iodide staining-based flow cytometry (reference value: 0.47%); assay type: functional
A2780 [12] = experiment: Antiproliferative activity against human A2780 cells after 48 hrs by SRB method; assay type: functional, cell-based; conditions: A2780, 48 h; how it was run: as §1
A549 [13] = experiment: Induction of apoptosis in human A549 cells assessed as late apoptotic cells at 0.5 uM after 48 hrs by Annexin V-FITC/propidium iodide staining-based flow cytometry (reference value: 0.10%); assay type: functional
SW480 = experiment: Antiproliferative activity against human SW480 cells after 48 hrs by SRB method; assay type: functional, cell-based; conditions: SW480, 48 h; how it was run: as §1
[14] = Antiproliferative activity against human HCT8 cells after 48 hrs by SRB method; assay type: functional, cell-based; conditions: HCT-8, 48 h; how it was run: as §1
A549 [15] = experiment: Cell cycle arrest in human A549 cells assessed as accumulation at G2/M phase at 62.5 nM after 24 hrs by Hoechst 33342 staining-based ArrayScanVTI analysis; assay type: functional
How it was run: (§3)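 A549 cells were seeded at 5000/well, cultured overnight, then treated 24 h over a 7.81–250 concentration series. Cells were fixed in prewarmed paraformaldehyde 10 min, permeabilized with Triton X-100, and nuclei stained with Hoechst 33342. Imaging was by ArrayScan VTI high-content analysis. Phase percentage = cells within a gated fluorescence intensity / total cells counted.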

[16] = Drug resistance index, ratio of IC50 for vincristine-resistant human HCT8 cells to IC50 for human HCT8 cells; assay type: functional, HCT-8
How it was run: (§4)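 Drug resistance index = IC50 in the resistant line / IC50 in its parental line. […] Pairs: A549/CDDP vs A549, MCF-7/DOX vs MCF-7, A2780/TAX vs A2780, HCT-8/VCT vs HCT-8.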

A549 [17] = experiment: Induction of apoptosis in human A549 cells assessed as apoptotic cells after 48 hrs by Annexin V-FITC/propidium iodide staining-based flow cytometry; assay type: functional, cell-based
A2780 [18] = experiment: Drug resistance index, ratio of IC50 for taxol-resistant human A2780 cells to IC50 for human A2780 cells; assay type: functional; how it was run: as §4
Tubulin (Homo sapiens) [19] = target: T1, Tubulin (Homo sapiens) (UniProt P68371+Q9H4B7+P0DPH7+P68366+Q13509+Q71U36+P04350+Q3ZCM7+P07437+P68363+Q9BQE3+Q6PEY2+Q13885+Q9BVA1+Q9BUF5); experiment: Binding affinity to tubulin (unknown origin) at 4 uM after 30 mins by fluorescence assay; assay type: protein-complex assay
How it was run: (§5)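 Intrinsic fluorescence on tubulin binding. Compounds were mixed with tubulin (4 μM or 8 μM) in general tubulin buffer and incubated 30 min. Readings were excitation 430/emission 510 nm or excitation 365/emission 465 nm, with kinetic reads from mixing. ΔF = stable emission minus tubulin-only fluorescence. Optimal wavelengths were set by wavelength scanning.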

A549 [20] = experiment: Cell cycle arrest in human A549 cells assessed as accumulation at G2/M phase at 7.81 to 250 nM after 24 hrs by Hoechst 33342 staining-based ArrayScanVTI analysis; assay type: functional; how it was run: as §3
A549 [21] = experiment: Induction of apoptosis in human A549 cells assessed as necrotic cells at 0.5 uM after 48 hrs by Annexin V-FITC/propidium iodide staining-based flow cytometry (reference value: 0.06%); assay type: functional
MCF7 [22] = experiment: Antiproliferative activity against human MCF7 cells after 48 hrs by SRB method; assay type: functional, cell-based; conditions: MCF7, 48 h; how it was run: as §1
A549 [23] = experiment: Induction of apoptosis in human A549 cells assessed as early apoptotic cells at 0.75 uM after 48 hrs by Annexin V-FITC/propidium iodide staining-based flow cytometry (reference value: 0.47%); assay type: functional
[24] = Antiproliferative activity against human CNE2 cells after 48 hrs by SRB method; assay type: functional, cell-based; conditions: CNE-2, 48 h; how it was run: as §1
A549 [25] = experiment: Antiproliferative activity against cis-platinum-resistant human A549 cells after 48 hrs by SRB method; assay type: functional, cell-based; conditions: A549, 48 h; how it was run: as §2
Tubulin (Homo sapiens) [26] = target: T1, Tubulin (Homo sapiens); experiment: Binding affinity to tubulin (unknown origin) after 30 mins by fluorescence assay; assay type: protein-complex assay; how it was run: as §5
HepG2 = experiment: Antiproliferative activity against human HepG2 cells after 48 hrs by SRB method; assay type: functional, cell-based; conditions: HepG2, 48 h; how it was run: as §1
A549 [27] = experiment: Induction of apoptosis in human A549 cells assessed as viable cells at 0.25 uM after 48 hrs by Annexin V-FITC/propidium iodide staining-based flow cytometry (reference value: 99.37%); assay type: functional; conditions: A549, 48 h, read-out: Activity
A549 [28] = experiment: Induction of apoptosis in human A549 cells assessed as total apoptotic cells at 0.5 uM after 48 hrs by Annexin V-FITC/propidium iodide staining-based flow cytometry; assay type: functional
A549 [29] = experiment: Induction of apoptosis in human A549 cells assessed as total apoptotic cells at 0.25 uM after 48 hrs by Annexin V-FITC/propidium iodide staining-based flow cytometry; assay type: functional

Work on `CN(C)c1ccc(/C=C/C(=O)c2ccccc2-c2ccc(F)cc2)cc1` yielded an IC50 (MCF7 [1]) of 45 nM, an Activity (A549 [2]) of 9.38% and a viability at 0.75 µM (A549 [3]) of 8.57%. The Activity (A549 [4]) was 83.88%, the Activity (A549 [5]) was 34.67% and the Activity (A549 [6]) was 34.43%. The Activity (A549 [7]) was 33.86%, the IC50 (A549 [8]) was 73 nM and the Activity (A549 [9]) was 4.95%. The Activity (A549 [10]) was 82.06%, the Activity (A549 [11]) was 41.02% and the IC50 (A2780 [12]) was 94 nM. It also gave an Activity (A549 [13]) of 41.85%, an IC50 (SW480) of 41 nM and an IC50 [14] of 130 nM. The Activity (A549 [15]) was “Active”, the “Ratio IC50” value [16] was 0.72 and the Activity (A549 [17]) was “Dose-dependent effect”. For the same compound, the “Ratio IC50” value (A2780 [18]) was 0.52, the Activity (Tubulin (Homo sapiens) [19]) was “Active” and the Activity (A549 [20]) was “Active”. It also gave an Activity (A549 [21]) of 11.95%, an IC50 (MCF7 [22]) of 230 nM and an Activity (A549 [23]) of 36.61%. For the same compound, the IC50 [24] was 30 nM, the IC50 (A549 [25]) was 110 nM and the Activity (Tubulin (Homo sapiens) [26]) was “Dose-dependent effect”. The IC50 (HepG2) was 47 nM, the viability at 0.25 µM (A549 [27]) was 25.9% and the Activity (A549 [28]) was 75.71%. It also gave an Activity (A549 [29]) of 69.1%.
